Calls of active or inactive are those of the source.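 How the source made its calls: active means current rise at least 3 SD above the untreated control mean in each of two repeat wells; inactive means the rest.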

Potassium voltage-gated channel subfamily KQT member 1 (Homo sapiens), sequence (P51787 whole entry, looked up): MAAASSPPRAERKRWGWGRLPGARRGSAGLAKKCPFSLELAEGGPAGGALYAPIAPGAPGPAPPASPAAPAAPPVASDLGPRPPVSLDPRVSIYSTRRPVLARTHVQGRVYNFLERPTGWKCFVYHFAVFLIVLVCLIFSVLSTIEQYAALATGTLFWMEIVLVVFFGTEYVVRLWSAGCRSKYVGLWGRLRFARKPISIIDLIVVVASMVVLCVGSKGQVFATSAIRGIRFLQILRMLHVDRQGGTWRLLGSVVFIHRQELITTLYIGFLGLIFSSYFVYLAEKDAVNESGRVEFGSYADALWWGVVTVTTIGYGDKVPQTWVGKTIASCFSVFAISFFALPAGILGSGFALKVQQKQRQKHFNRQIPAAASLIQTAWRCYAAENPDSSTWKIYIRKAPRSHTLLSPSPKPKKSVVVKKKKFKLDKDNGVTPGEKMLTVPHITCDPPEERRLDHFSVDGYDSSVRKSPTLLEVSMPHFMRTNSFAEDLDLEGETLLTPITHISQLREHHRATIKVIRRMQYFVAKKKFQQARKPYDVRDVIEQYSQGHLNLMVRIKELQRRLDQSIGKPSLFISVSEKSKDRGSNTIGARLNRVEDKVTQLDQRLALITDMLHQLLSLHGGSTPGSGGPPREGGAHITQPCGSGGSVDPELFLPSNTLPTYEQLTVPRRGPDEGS

This test deals with Potassium voltage-gated channel subfamily KQT member 1 (Homo sapiens) (UniProt P51787). As to the kind of experiment: KCNQ1 channel current potentiators, confirmation, orthogonal assay for KCNQ1 potentiator project, IonWorks patch clamp, KCNQ1-CHO cells (AID 493184). Particulars: automated patch clamp current, at 10 µM. In outline:
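Probe or stimulus: depolarizing pulse to +40 mV from -90 mV; Material: CHO cells carrying KCNQ1; Compound: one dose, 10 µM final; Signal: automated voltage clamp, amphotericin B perforated patch; Read-out basis: percent current increase versus pre-compound level; Buffer or medium: pH 7.4 external bath; Replication: duplicates.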
(In patch-clamp work, channel activity is measured electrically.)
Turning to `O=C(c1cc([N+](=O)[O-])cc([N+](=O)[O-])c1)N1CCCc2ccccc21`, the result was inactive. In the case of `CCCCCCCCCCC[N+](C)(C)CC/C=C1/c2ccccc2Sc2ccc(Cl)cc21` it was “inactive”; in that of `O=c1sc(N2CCN(c3ccccc3F)CC2)nc2ccsc12`, “inactive”. As to `CCOc1ccc(C(=O)C(CCC(CN(C)C)C(=O)c2ccc(OCC)cc2)CN(C)C)cc1` (centres undefined), the result was inactive.

For the molecule `Cc1ccc(-c2nc3ncccc3o2)cc1NC(=O)c1cccnc1`, the result was inactive.

`COc1ccc(C(=O)CC(=O)C(=O)Nc2ccccc2Cl)cc1`: the result was inactive. With `O=C(CN1C(=O)CNC1=O)Nc1cccc(C(F)(F)F)c1`, the result was inactive.

Regarding `O=C(CNC(=O)c1ccccc1)NCc1ccc(Cl)cc1`, the result was inactive.

With `Cc1ccc2cccnc2c1NC(=S)NC(=O)c1ccccc1`, the outcome was inactive.

Turning to `CC(C)NC(=O)C1(S(=O)(=O)c2ccccc2)CC=CC1`, the result was inactive. Turning to `O=c1c2ccccc2nc(-c2ccc(Cl)c(Cl)c2)n1O`, the outcome was inactive. Then `Cc1cccc(NC(=O)Nc2ccc(OCc3ccccc3)cc2)n1`, with “inactive”; and `Cc1cc(O)ccc1N=Cc1c(C(F)(F)F)[nH][nH]c1=O`, with “inactive”.

As to `Cc1ccccc1-n1cnnc1SCC(=O)N1CCN(c2ccccc2)CC1`, the result was inactive. Take `CCCCN(CCCC)c1cn[nH]c(=O)c1Cl`: the result was inactive.

Consider `CCOC(=O)Cc1csc(NC(=S)NC(=O)C(C)(C)C)n1`, for which the result was inactive. For `N=C1S/C(=C\c2ccc(-c3cccc(Cl)c3)o2)C(=O)N1c1nccs1`, the result was inactive.

With `CCN(CC)C(=S)NC(=O)c1ccc(OC)c(Br)c1`, the outcome was inactive. For `COC(=O)c1ccc(CNC(=O)c2ccc(COc3ccccc3)cc2)cc1`, the result was inactive. Then `COc1ccc(/C=N/N=C2/NC(=O)C(c3ccccc3)S2)c(OC)c1` (centres undefined), with “inactive”.

Take `Cc1nc(NCc2cccnc2)c2c3c(sc2n1)CC(C)CC3` (centres undefined): the outcome was inactive. With `COc1ccc(C)cc1NC(=O)C(=O)NNC(=O)c1ccco1`, the outcome was inactive.

As for `COc1ccc(-n2nc3c(c2NC(=O)c2ccc4c(c2)OCO4)CS(=O)(=O)C3)cc1`, the outcome was inactive. Then `Fc1cccc(/C=N/Nc2ccc3ccccc3n2)c1`, with “inactive”; and `Cc1cc(=O)oc2cc(OCC3CC(c4ccccc4Cl)=NO3)ccc12` (centres undefined), with “inactive”; and `COC(=O)c1ccc(/C=C/c2ccc3cccc(OC)c3n2)cc1`, with “inactive”.

On to `CN1C=CC=C/C1=C1\SC(=S)N(C2CCCCC2)C1=O`, for which the result was inactive. For `S=c1[nH]nc(CSc2nc3ccccc3s2)n1C1CCCCC1`, the outcome was inactive. Consider `COc1cccc(/C=N/Nc2snc(SC)c2C#N)c1O`, for which the outcome was inactive.

Take `N#CCn1c(CCl)nc2ccccc2c1=O`: the outcome was inactive. With `O=C(NC(=S)N(Cc1ccccc1)Cc1ccccc1)c1ccccc1F`, the outcome was inactive. Then `O=C(NC(=S)N1CCCCCC1)c1ccccc1`, with “inactive”; and `CCCCC(Nc1ncnc2ccccc12)C(=O)O` (centres undefined), with “inactive”.

In the case of `COc1ccccc1C(=O)NNC(=O)C(=O)NC(C)(C)C`, the outcome was inactive.

In the case of `CC(=O)c1c(C)[nH]c(C(=O)OCc2nc3ccsc3c(=O)[nH]2)c1C`, the result was inactive.

On to `O=C(NCc1ccccc1)C(=O)NCC1CCCN1S(=O)(=O)c1cccs1` (centres undefined), for which the result was inactive.

Take `CCN(CC)S(=O)(=O)c1cc(OC)ccc1N=Nc1ccc(O)c2ncccc12`: the result was inactive. In the case of `O=C(NC1CC1)C1=NOC(CNc2ncc(C(F)(F)F)cc2Cl)C1` (centres undefined) it was “inactive”. `Cc1ccc(Cn2c(SCC(=O)N3CC(=O)Nc4ccccc43)nc3ccccc3c2=O)cc1`: the outcome was inactive.
